We go through twelve compounds from ChEMBL document CHEMBL1147200, “Synthesis, structural characterization, and in vitro antitumor activity of novel N-(6-chloro-1,1-dioxo-1,4,2-benzodithiazin-3-yl)arylsulfonamides” (2007).

Holding throughout (assay type): functional
Experiment [1] has as its system 5637. The experiment can be described thus: Cytotoxicity against human 5637 cells after 96 hrs. The note with it: Homo sapiens, 5637, 96 h. In a few lines: (§1)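 Cells plated in 96-well format, left 24 h, then given compound continuously for 96 h. Growth read by staining attached viable cells with crystal violet, washing, redissolving bound dye in 70% ethanol and reading OD at 570 nm. GI50 computed from dose–response data of 5 to 7 independent experiments.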

Experiment [2] has as its system RT-4. The experiment can be described thus: Cytotoxicity against human RT4 cells after 96 hrs. The note with it: RT-4, 96 h. In a few lines: as §1
Experiment [3] relates to A-427. The experiment can be described thus: Cytotoxicity against human A427 cells after 96 hrs. The note with it: A-427, 96 h. In a few lines: as §1
Experiment [4] can be described thus: Cytotoxicity against human LCLC103H cells after 96 hrs. The following applies: LCLC-103H. The method, boiled down: as §1
The subject of experiment [5] is DAN-G. The experiment can be described thus: Cytotoxicity against human DANG cells after 96 hrs. In a few lines: as §1
The subject of experiment [6] is MCF7. In words: Cytotoxicity against human MCF7 cells after 96 hrs. The following applies: MCF7, 96 h. In a few lines:
as §1

As a reminder, the GI50 is the concentration at which growth is held to half of that of the control. High values mean less potent growth inhibition, low ones more potent growth inhibition.

Take `O=C(Oc1cccc2cccnc12)c1cc2c(cc1Cl)SC(N(c1ccc(F)cc1)S(=O)(=O)c1ccc(Cl)cc1)=NS2(=O)=O`: the 50% growth inhibitory concentration (GI50) in experiment [1] is 6.2 µM; in experiment [2] it was more than 20 µM; in experiment [3] it was 3.1 µM; in experiment [4], 4.6 µM; in experiment [5], 9.3 µM; in experiment [6], 3.2 µM.

For `COC(=O)c1cc2c(cc1Cl)SC(N(N(C)C)S(=O)(=O)c1ccc(Br)s1)=NS2(=O)=O`, the concentration for 50% growth inhibition (GI50) in experiment [1] was 13.7 µM; in experiment [2], 18.5 µM; in experiment [3], 12 µM; in experiment [4] it was 19.1 µM; in experiment [5], 23.7 µM; in experiment [6], 10.9 µM.

With `CCOC(=O)c1cc2c(cc1Cl)SC(N(c1ccccc1)S(=O)(=O)c1ccc(Cl)cc1)=NS2(=O)=O`, the GI50 in experiment [1] was 14.3 µM; in experiment [2] it was more than 20 µM; in experiment [3], 11.7 µM; in experiment [4] it was more than 20 µM; in experiment [5], 14.8 µM; in experiment [6], 9.8 µM.

As for `CCOC(=O)c1cc2c(cc1Cl)SC(N(c1ccc(OC)cc1)S(=O)(=O)c1ccc(Cl)cc1)=NS2(=O)=O`, the GI50 in experiment [1] is 11.9 µM; in experiment [2], 23.1 µM; in experiment [3], 11.2 µM; in experiment [4], 19.3 µM; in experiment [5], 12.3 µM; in experiment [6], 8.1 µM.

For the compound `CCOC(=O)c1cc2c(cc1Cl)SC(N(c1ccc(OC)cc1)S(=O)(=O)c1ccccc1)=NS2(=O)=O`, the GI50 is 6.5 µM in experiment [1]; 16.8 µM in experiment [2]; 7 µM in experiment [3]; 9.3 µM in experiment [4]; 7.6 µM in experiment [5]; 4.9 µM in experiment [6].

As for `CCOC(=O)c1cc2c(cc1Cl)SC(N(c1ccc(F)cc1)S(=O)(=O)c1ccc(OC)cc1)=NS2(=O)=O`, the GI50 in experiment [1] turned out to be 12.1 µM; in experiment [2], 19 µM; in experiment [3], 8.4 µM; in experiment [4], 17.5 µM; in experiment [5], 12 µM; in experiment [6] it was 5.8 µM.

`Cc1cc2c(cc1Cl)SC(N(c1ccc(Cl)cc1)S(=O)(=O)c1ccccc1)=NS2(=O)=O`: the GI50 in experiment [1] was determined as 9.6 µM; in experiment [2] it was 22 µM; in experiment [3], 9.2 µM; in experiment [4] it was 12.4 µM; in experiment [5] it was 9.9 µM; in experiment [6] it was 8.1 µM.

Regarding `Cc1cc2c(cc1Cl)SC(N(N(C)C)S(=O)(=O)c1ccc(Cl)cc1)=NS2(=O)=O`, the 50% growth inhibitory concentration (GI50) was 19.2 µM in experiment [1]; more than 20 µM in experiment [2]; 15.6 µM in experiment [3]; more than 20 µM in experiment [4]; 23.5 µM in experiment [5]; 12.3 µM in experiment [6].

As for `COC(=O)c1cc2c(cc1Cl)SC(N(N(C)C)S(=O)(=O)c1ccc(Cl)cc1)=NS2(=O)=O`, the 50% growth inhibitory concentration (GI50) came to 12.6 µM in experiment [1]; 18.5 µM in experiment [2]; 10.2 µM in experiment [3]; 19.6 µM in experiment [4]; 18.7 µM in experiment [5]; 8.7 µM in experiment [6].

For `CCOC(=O)c1cc2c(cc1Cl)SC(N(c1ccc(OC)cc1)S(=O)(=O)c1ccc(Cl)cc1Cl)=NS2(=O)=O`, the 50% growth inhibitory concentration (GI50) in experiment [1] amounted to 2.3 µM; in experiment [2], 6.3 µM; in experiment [3], 4.1 µM; in experiment [4], 2.8 µM; in experiment [5], 3.1 µM; in experiment [6] it was 2.4 µM.

In the case of `Cc1cc2c(cc1Cl)SC(N(c1ccccc1Cl)S(=O)(=O)c1ccc(Br)s1)=NS2(=O)=O`, the GI50 in experiment [1] came to 7.5 µM; in experiment [2], 28.6 µM; in experiment [3], 8.2 µM; in experiment [4], 11.9 µM; in experiment [5] it was 9.4 µM; in experiment [6], 6.5 µM.

As for `O=C(Oc1cccc2cccnc12)c1cc2c(cc1Cl)SC(N(c1ccc(F)cc1)S(=O)(=O)c1ccc(Br)s1)=NS2(=O)=O`, the 50% growth inhibitory concentration (GI50) in experiment [1] is 5.1 µM; in experiment [2] it was more than 20 µM; in experiment [3], 3.4 µM; in experiment [4] it was 5.3 µM; in experiment [5], 8.2 µM; in experiment [6], 3.2 µM.
